Assay results from different studies.
Target: Activin receptor type-1B (ACVR1B, Homo sapiens, UniProt P36896)
Sequence (P36896 24-505, as in one of the studies): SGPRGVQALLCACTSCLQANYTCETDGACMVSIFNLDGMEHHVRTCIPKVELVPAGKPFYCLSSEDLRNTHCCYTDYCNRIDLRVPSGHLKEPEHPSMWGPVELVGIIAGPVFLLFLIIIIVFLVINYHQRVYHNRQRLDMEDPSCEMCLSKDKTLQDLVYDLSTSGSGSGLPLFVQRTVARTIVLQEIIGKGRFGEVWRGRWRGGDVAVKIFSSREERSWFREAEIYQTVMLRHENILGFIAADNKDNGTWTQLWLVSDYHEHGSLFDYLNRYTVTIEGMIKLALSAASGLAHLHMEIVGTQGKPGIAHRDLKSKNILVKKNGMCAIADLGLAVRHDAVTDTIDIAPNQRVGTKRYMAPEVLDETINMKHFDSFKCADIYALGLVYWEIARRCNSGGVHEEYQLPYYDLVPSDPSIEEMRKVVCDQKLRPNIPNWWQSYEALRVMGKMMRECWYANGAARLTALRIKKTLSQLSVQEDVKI

Compound | assay | conditions | measurement | result
Cc1ccc(Nc2nccc(N(C)c3ccc4c(C)n(C)nc4c3)n2)cc1S(N)(=O)=O | cell-free assay, inhibitor | 0.3 µM | inhibition | -22%
O=C(Nc1ccc(Oc2ccc(F)cc2)cc1)N1CCc2ncccc2[C@H]1c1ccc(F)cc1 | cell-free assay, competition with immobilised ligand | 1 µM | remaining binding | 94%
CCCS(=O)(=O)Nc1ccc(F)c(C(=O)c2c[nH]c3ncc(-c4ccc(Cl)cc4)cc23)c1F | enzyme activity, inhibitor | 1 µM | inhibition | < 10%
Cn1c2c(Cl)c(Cl)ccc2c2cc[nH]c(=O)c21 | thermal stability, DSF | 10 µM | ΔTm | 3.1 °C
CN([C@@H]1CCc2c(CC(=O)O)c3cc(S(C)(=O)=O)ccc3n2C1)S(=O)(=O)c1ccc(F)cc1 | cell-free assay, competition with immobilised ligand | 1 µM | remaining binding | 99%
O=C(Nc1cnn(-c2csc(C(=O)NC3COC3)c2)c1)Nc1c(F)cccc1Cl | enzyme activity, inhibitor | 5 µM | remaining activity | 82%
Cn1nc(C(=O)NCc2ccc(C(=O)O)cc2)cc1-c1ccc2[nH]ccc2c1 | cell-free assay, competition with immobilised ligand | 0.1 µM | remaining binding | 83%
Nc1ncnc2occ(-c3ccc(NC(=O)Nc4cc(C(F)(F)F)ccc4F)cc3)c12 | cell-free assay | 20 µM | remaining signal | 99%
Cn1cc(Cl)c2c(Oc3c(F)cc(Nc4cc(Cl)nc(N)n4)cc3F)ccnc21 | cell-free assay, competition with immobilised ligand | 0.1 µM | remaining binding | 98%
N#CCCc1ccc2c(c1)-c1[nH]c3ccc([N+](=O)[O-])cc3c1CC(=O)N2 | cell-free assay | 0.5 µM | remaining signal | 110%
COc1cc2ncnc(Nc3ccc(Oc4ccccc4)c(C)c3C)c2cc1OC | enzyme activity, inhibitor | 1 µM | inhibition | -3%
CCN1CCC2(CC1)NC(=O)c1c(c3ccc(Cl)c(Cl)c3n1C)C2C#N (racemic) | thermal stability, DSF | 10 µM | ΔTm | 0 °C
Clc1ccc(Nc2nnc(Cc3ccncc3)c3ccccc23)cc1 | cell-free assay | 0.5 µM | remaining signal | 108%
Cc1sc(C(=O)NC2COC2)cc1-n1cc(NC(=O)Nc2c(F)cccc2Cl)cn1 | enzyme activity, inhibitor | 10 µM | remaining activity | 78.5%
c1ccc(N2CCN(Cc3nc4ccccc4[nH]3)CC2)nc1 | cell-free assay, competition with immobilised ligand | 1 µM | remaining binding | 85%
CNC(=O)c1cc(Oc2ccc(NC(=O)Nc3ccc(Cl)c(C(F)(F)F)c3)cc2)ccn1 | cell-free assay, inhibitor | 10 µM | inhibition | 17%
CN(C)C1CCN(CC#Cc2nn(C3CCCC3)c3nc(NCc4ccccc4)ncc23)C1 (stereo not shown) | enzyme activity, inhibitor, FRET | 10 µM | inhibition | -8%
Cn1c2c(c3ccc(Cl)c(Cl)c31)C(C#N)C1(CCN(C(=O)OC(C)(C)C)CC1)NC2=O (racemic) | thermal stability, DSF | 10 µM | ΔTm | -0.1 °C
CC(C)(C)c1nc(-c2cccc(NS(=O)(=O)c3c(F)cccc3F)c2F)c(-c2ccnc(N)n2)s1 | enzyme activity, inhibitor, radiometric | 1 µM | remaining activity | 22%
CN1CCN(c2cnc3c(C4CCN(C(=O)c5ccc(OC(F)(F)F)cc5N)CC4)ncnc3c2)CC1 | cell-free assay, competition with immobilised ligand | 1 µM | remaining binding | 79%
CC(C)(O)[C@H]1CC[C@H](Nc2ccc3ncc(-c4cccc(C(F)(F)F)c4)n3n2)CC1 | enzyme activity, inhibitor | 1 µM | remaining activity | 100%
COc1cc(-c2cc(-c3ccc(N4CCNCC4)cc3)cnc2C)cc(OC)c1OC | enzyme activity, inhibitor | 1 µM | inhibition | 36%
CC1(C)NC(=O)c2[nH]c3c(Cl)c(Cl)ccc3c2C1C#N (stereo not shown) | thermal stability, DSF | 10 µM | ΔTm | 1.6 °C
CCN(CC)c1ccc(C2=NNC(=O)CC2C)cc1[N+](=O)[O-] (stereo not shown) | enzyme activity, inhibitor | 10 µM | remaining activity | 109%
CSc1cccnc1N1CCN(Cc2nc3ccccc3[nH]2)CC1 | cell-free assay, competition with immobilised ligand | 1 µM | remaining binding | 100%
CS(=O)(=O)Nc1cccc(-c2csc(NC(=O)CSc3nc4nccnc4c(=O)n3CCc3ccccc3)n2)c1 | enzyme activity, inhibitor | 10 µM | inhibition | 2%
CNCc1ccccc1-c1csc([C@H](C)Nc2nc(C)nc3cc(OC)c(OC)cc23)c1 | cell-free assay, competition with immobilised ligand | 1 µM | remaining binding | 100%
O=C1Nc2ccc(Cl)cc2C1=Cc1cc(Cl)c(O)c(Cl)c1 | cell-free assay | 0.5 µM | remaining signal | 127%
